Bioassay records: PubChem BioAssay, several laboratories
PG9 Ab binder = binders of HIV-1 gp120 antibody PG9, primary screen, biochemical, TR-FRET; inhibition, % at 6.7 µM; AID 624416, 2012; HIV-1 gp120 / PG9 antibody interaction; actives 0.43% (n = 360,000); TR-FRET gp120-PG9 antibody binding; in the data active means inhibition above about 8.5%
PKA-R1A activ = activators of PKA-R1A holoenzyme, primary screen, biochemical, fluorescence polarization, Cy5-IP20, bovine R1A, mouse PKAc | cAMP-dependent protein kinase type I-alpha regulatory subunit (Bos taurus) + … | PKA-R1A dissociation; scaled: DMSO 0%, 113 µM cGMP 100% | activation, % at 11.4 µM | actives 0.083% (n = 340,000);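 active means percent activation above the mean of all tested compounds plus 3 SD, cut at about 19% in these data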;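 further: higher means more PKAc released from R1A so a rise in polarization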
PKA-R2B activ = activators of PKA-R2B holoenzyme, primary screen, biochemical, fluorescence polarization, Cy5-IP20, human | AID 504700, 2011 | activation, % at 11.4 µM | PKA-R2B holoenzyme dissociation; R2B truncated from residue 108, S112A mutant; 0% DMSO only, 100% 113 µM cGMP | actives 0.079% (n = 340,000);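 active means activation above a cutoff set at the mean over all compounds plus 3 SD, cut at about 18% in these data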;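 further: higher means more holoenzyme dissociation and a rise in polarization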
NR1D1 modulator = modulators of Rev-erb alpha DNA binding, primary screen, biochemical, FITC-DNA, fluorescence polarization, uHTS | Rev-erbα–FITC-DNA binding, 90 min | Nuclear receptor subfamily 1 group D member 1 (Homo sapiens), P20393 | activity, % at 10 µM | actives 0.79% (n = 370,000) | AID 1259318, 2017;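 active means activity above about 14%, limit read from the data; passing the limit was not always enough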
Target sequence (P20393 whole entry, looked up): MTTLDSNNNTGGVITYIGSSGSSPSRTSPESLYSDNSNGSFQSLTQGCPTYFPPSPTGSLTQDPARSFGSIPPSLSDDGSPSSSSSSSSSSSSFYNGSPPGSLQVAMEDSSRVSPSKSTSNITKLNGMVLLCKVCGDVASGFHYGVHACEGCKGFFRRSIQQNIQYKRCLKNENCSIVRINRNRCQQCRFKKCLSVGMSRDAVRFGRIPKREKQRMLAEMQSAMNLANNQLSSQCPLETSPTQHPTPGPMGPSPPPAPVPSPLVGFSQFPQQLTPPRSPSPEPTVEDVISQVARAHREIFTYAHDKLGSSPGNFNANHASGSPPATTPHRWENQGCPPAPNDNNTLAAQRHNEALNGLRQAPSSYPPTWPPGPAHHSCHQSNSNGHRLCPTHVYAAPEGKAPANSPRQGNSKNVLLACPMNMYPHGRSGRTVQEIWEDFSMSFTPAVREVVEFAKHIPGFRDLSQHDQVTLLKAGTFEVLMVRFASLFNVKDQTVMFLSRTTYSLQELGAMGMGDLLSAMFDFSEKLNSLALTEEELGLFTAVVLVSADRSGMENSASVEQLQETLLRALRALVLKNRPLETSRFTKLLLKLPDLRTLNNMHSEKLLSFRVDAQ
NR2E3 ag-1 = NR2E3 agonists in two-hybrid cells, primary screen, cell-based, luminescence, CHO-S, Gal4-NCOR/VP16-NR2E3. inhibition of corepressor binding, % at 3.98 µM. actives 0.35% (n = 360,000). luciferase. AID 602229, 2012;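 active means inhibition above the mean of all tested compounds plus 3 SD, cut at about 70% in these data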;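 further: higher means lower luciferase signal from less NR2E3 corepressor binding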
NR2E3 ag-2 = inhibitors of NR2E3-RetCOR corepressor binding, primary screen, NR2E3 agonist project, biochemical, TR-FRET, GST-NR2E3, biotin-RetCOR. 1536-well. inhibition of corepressor binding, % at 4.78 µM. Photoreceptor-specific nuclear receptor (Homo sapiens), Q9Y5X4. actives 0.12% (n = 320,000);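 active means percent inhibition above the cutoff of mean plus 3 SD of all tested compounds, set per screening campaign, cut at about 20% in these data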
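system = GST-tagged NR2E3 plus biotinylated RetCOR corepressor | input = 1.35 nM GST-NR2E3 | also added = 7 nM biotin-RetCOR | schedule = 5 h incubation at 4 °C | measured by = TR-FRET with europium anti-GST and streptavidin-D2, 340 nm excitation | read-out = percent loss of FRET ratio relative to control wells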
PG9 bind confirm = binders of anti-gp120 antibody PG9, confirmation, biochemical, TR-FRET; inhibition, % at 6.7 µM; TR-FRET PG9 antibody binding; AID 651571, 2012; shares compounds with PG9 Ab binder; actives 90% (n = 1,500); in the data active means inhibition above about 9%
PGV04 Ab binding = binders of control antibody PGV04, counter-screen for PG9 antibody binder project, biochemical, TR-FRET, distinct HIV envelope site | shares compounds with PG9 Ab binder | TR-FRET PGV04 antibody-gp120 binding | inhibition, % at 6.7 µM | actives 95% (n = 1,500) | AID 651604, 2012; in the data active means inhibition above about 9.5%
PG9 bind DR = small-molecule binders of antibody PG9, dose response, biochemical, TR-FRET, HIV-1 gp120 antibody. shares compounds with PG9 Ab binder. TR-FRET PG9 antibody-gp120 binding inhibition. IC50, µM. 95 tested, under 10 active; in the data active means IC50 below about 10 µM
PGV04 DR counter = binders of control antibody PGV04, dose response, counter-screen for PG9 antibody binder project, biochemical, TR-FRET, distinct HIV envelope site. shares compounds with PG9 Ab binder. TR-FRET binding to control antibody PGV04. IC50, µM. actives 20% (n = 95). AID 651937, 2012
PG126 binding DR = binders of control antibody PG126, dose response, counter-screen for PG9 antibody binder project, biochemical, TR-FRET, distinct HIV envelope site | actives 20% (n = 95) | AID 651939, 2012 | IC50, µM | shares compounds with PG9 Ab binder | TR-FRET binding to antibody PG126, counterscreen
Each line names hits and unclear results; the compound was inactive in the other large screens (follow-up assays come after a bar, where shown). Sampled rows, rich in hits. Any-hit rate of the full collection: about 1.6%. Unless noted, no stated cut-off is given here; in the data, active means IC50 below about 9 µM; inactive means the rest.

CC(=O)N[C@@H]1C[C@@H]2O[C@H](CO)CC[C@@H]2O[C@@H]1CCc1ccc(-c2ccc(F)cc2)cc1	none (no result: PG9 Ab binder, PKA-R1A activ, PKA-R2B activ, NR2E3 ag-1, NR2E3 ag-2)
COc1cc(C=C2C(=O)c3ccccc3C2=O)cc(OC)c1OC	none
Cc1ccc(-c2cc(C(=O)N=Nc3c(O)[nH]c4ccccc34)[nH]n2)cc1C	none (no result: PG9 Ab binder, PKA-R1A activ, PKA-R2B activ, NR2E3 ag-1, NR2E3 ag-2)
CCCCn1c(SCC(=O)c2ccc(OCC)cc2)nc2cc(S(N)(=O)=O)ccc21	PG9 Ab binder 19.0 | PG9 bind confirm 22.1 | PGV04 Ab binding 35.3
COc1ccc(Cn2cc(CN3[C@H](C)COc4cc(Br)ccc4S3(=O)=O)nn2)cc1	none (no result: PG9 Ab binder, PKA-R1A activ, PKA-R2B activ, NR2E3 ag-1, NR2E3 ag-2)
Cc1cc(-n2c(C)cc(C(=O)COc3ccc(Cl)cc3C(N)=O)c2C)no1	PG9 Ab binder 11.2 (no result: NR2E3 ag-2) | PG9 bind confirm 20.5 | PGV04 Ab binding 34.1
Cc1ccc(NC(=O)Nc2cccc([N+](=O)[O-])c2)cc1F	none
O=C(O)Cc1ccc2sc(-c3ccccc3)nc2c1	PG9 Ab binder 9.0 | PG9 bind confirm 11.2 | PGV04 Ab binding 16.9
C[C@]12C=CC(=O)C=C1CCC1C2[C@@H](O)C[C@@]2(C)C1CC[C@]2(O)C(=O)COC(=O)CCC(=O)O (some centres not stated)	none (no result: PG9 Ab binder, PKA-R1A activ, PKA-R2B activ, NR2E3 ag-1, NR2E3 ag-2)
COc1ccc(-c2ccc3c(n2)CCCN3Cc2ccccc2C(F)(F)F)cc1	none (no result: PKA-R1A activ, PKA-R2B activ, NR2E3 ag-1, NR2E3 ag-2)
CCn1c(-c2ccccc2)c(C(=O)CCl)c2ccccc21	none
COC(=O)CSc1nnc(-c2ccc(NS(=O)(=O)c3ccc(Cl)s3)cc2)o1	none (no result: PG9 Ab binder, PKA-R1A activ, PKA-R2B activ, NR2E3 ag-1, NR2E3 ag-2)
CC(=O)c1c(C)[nH]c(C(=O)Nc2ccc(C)c(S(=O)(=O)Nc3ccc(C)cc3C)c2)c1C	PG9 Ab binder 10.6 | PG9 bind confirm 13.2 | PGV04 Ab binding 15.6
Cc1cc(NC2C3CC4CC(C3)CC2C4)n2nnnc2n1 (configuration not stated)	PG9 Ab binder 24.0 | PG9 bind confirm 28.7 | PGV04 Ab binding 38.6
COc1ccc2oc(=N)c(C(=O)Nc3ccc(C)cc3)cc2c1	none (no result: NR2E3 ag-2)
CCOC(=O)c1c(NC(=O)CSc2nc3cc(Cl)ccc3c(=O)n2Cc2ccco2)sc(C(=O)N(C)C)c1C	PG9 Ab binder 50.9 | PG9 bind confirm 9.5 | PGV04 Ab binding 22.8
CC1=NOC(=O)/C1=C\c1ccc(-c2cccc(Cl)c2)o1	none (no result: PG9 Ab binder, NR1D1 modulator)
CC1=NOC(=O)/C1=C\c1ccc(-c2ccccc2Br)o1	PG9 Ab binder 14.4 (no result: NR2E3 ag-2) | PG9 bind confirm 29.9 | PGV04 Ab binding 53.9
CSc1ccc(C(=O)NC2CCSc3ccccc32)cc1 (configuration not stated)	PG9 Ab binder 15.8 | PG9 bind confirm 10.7 | PGV04 Ab binding 10.1 | PG9 bind DR inactive | PGV04 DR counter inactive | PG126 binding DR inactive
N#Cc1c(N2CCCCC2)nc(N)c2c(N)nc3c(c12)CC(CCl)O3 (configuration not stated)	PG9 Ab binder 21.5 | PG9 bind confirm 22.8 | PGV04 Ab binding 35.4
COc1ccc(/C(O)=C2/C(=O)C(=O)N(CCN(C)C)C2c2ccc(F)cc2)cc1Cl (configuration not stated)	PG9 Ab binder 9.5 | PG9 bind confirm 20.2 | PGV04 Ab binding 23.3
CCOC(=O)COc1cccc2c(=O)n(CC(=O)N3CCc4ccccc43)ccc12	PG9 Ab binder 14.5 | PG9 bind confirm 21.0 | PGV04 Ab binding 25.5
CCCCC(=O)O[C@]1(C(=O)CO)[C@@H](C)CC2C3CCC4=CC(=O)C=C[C@]4(C)[C@@]3(F)C(O)C[C@@]21C (some centres not stated)	none (no result: PG9 Ab binder, PKA-R1A activ, PKA-R2B activ, NR2E3 ag-1, NR2E3 ag-2)
CC(Sc1ccc2ccccc2n1)C(=O)O (configuration not stated)	PG9 Ab binder 50.2 (no result: NR2E3 ag-2) | PG9 bind confirm 52.5 | PGV04 Ab binding 58.8
Cc1cc(C)c2nc(SCC(=O)NC(=O)c3cccn3C)cc(C)c2c1	PG9 Ab binder 14.6 | PG9 bind confirm 12.7 | PGV04 Ab binding 26.6
O=C(Nc1nc2c(Cl)cccc2s1)c1ccc(Br)o1	PG9 Ab binder 34.7 | PG9 bind confirm 39.3 | PGV04 Ab binding 43.5
CC1(C)S[C@@H]2[C@H](NC(=O)[C@H](C(=O)O)c3cccs3)C(=O)N2[C@H]1C(=O)O	none (no result: PG9 Ab binder, PKA-R1A activ, PKA-R2B activ, NR2E3 ag-1, NR2E3 ag-2)
CC(=O)Nc1cccc(OCC(O)Cn2c(C)nc3ccccc32)c1 (configuration not stated)	none
CCSc1nnc(NC(=O)c2csc3c2CCCC3)s1	PG9 Ab binder 9.2 | PG9 bind confirm 23.8 | PGV04 Ab binding 37.5
C=CCN1[C@@H](C)COc2cc(N3CCCC3)ccc2S1(=O)=O	none (no result: PG9 Ab binder, PKA-R1A activ, PKA-R2B activ, NR2E3 ag-1, NR2E3 ag-2)
CCOC(=O)c1oc2ccccc2c1NC(=O)COc1ccc(F)cc1	none (no result: PG9 Ab binder)
O=C1C2C3c4ccccc4C(c4ccccc43)C2C(=O)N1c1cccc2cccnc12 (configuration not stated)	PG9 Ab binder 10.0 | PG9 bind confirm inactive | PGV04 Ab binding inactive
CC1=CC(=C(C#N)C#N)C=C(C)N1Cc1ccc(Cl)cc1	PG9 Ab binder 19.1 | PG9 bind confirm 23.6 | PGV04 Ab binding 31.1
